Source: PubChem
A selection: hits, their analogues and other compounds. The true share with any hit is near 1.6%.
UHRF1 binding: human UHRF1 methylated DNA binding inhibitors. UHRF1 binding to methylated oligo, TR-FRET. AID 687016. 370,000 tested, 0.75% active. Q96T88. inhibition, % at 4.4 µM; in the data active = inhibition above about 21%;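 note: UHRF1 SRA domain binding a hemimethylated CpG hairpin DNA probe; 0% = median of test compound wells and 100% = reference inhibitor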
TDP2 inh: TDP2 (human) inhibition, absorbance primary screen. recombinant TDP2, T5PNP hydrolysis, p-nitrophenol absorbance 415 nm. inhibition, % at 12.8 µM. 370,000 tested, 0.34% active. AID 720702;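 active = inhibition above the mean of all tested compounds plus 3 SD, set per campaign, cut at about 25% in these data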;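 note: 0% = DMSO with enzyme and 100% = buffer with substrate but no TDP2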
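Evaluation: % inhibition relative to enzyme-containing and enzyme-free wells. Material: recombinant human TDP2. Benchmarks: enzyme-free and DMSO wells. Timing: enzyme reaction with compound for 2 h at 37 °C. Compound dosing: 12.8 µM only. Measured by: p-Nitrophenol epi absorbance. Reagent: T5PNP substrate at 5 mM, a TopII-DNA adduct mimic. Replication: single well per compound.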
LEDGF integ inh: blocks HIV-1 LEDGF/p75-dependent DNA integration; 370,000 tested, 0.64% active; AID 743269; TR-FRET IN-LEDGF/p75 DNA integration, Eu/Cy5; inhibition, % at 3.7 µM;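 active = inhibition above the screen-wide mean plus 3 SD, cut at about 13% in these data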;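 note: signal is the Cy5 over europium emission ratio at 671 and 618 nm; 0% = plate median of compound wells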
MBD2 DNA inh: inhibitors of human MBD2 binding to methylated oligonucleotide; Q9UBB5; TR-FRET; inhibition, % at 4.4 µM; 370,000 tested, 0.31% active; in the data active = inhibition above about 13%
IN multimer act: HIV-1 integrase multimerization activation, counter-screen; shares compounds with LEDGF integ inh; activation, % at 7.7 µM; TR-FRET HIV-1 integrase multimerization, biochemical; 2,000 tested, 17% active; in the data active = activation above about 8.9%
TR-FRET interf: optically interferes with TR-FRET readout in LEDGF counter-screen; shares compounds with LEDGF integ inh; TR-FRET optical interference counterscreen, HIV-1 IN multimerization; inhibition, % at 7.7 µM; 2,000 tested, under 10 active;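 active = inhibition above the mean over all tested compounds plus 3 SD, which no compound reached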;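 note: 0% = integrase with antibodies and DMSO and 100% = antibodies without integrase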
LEDGF integ conf: confirmation of HIV-1 LEDGF/p75-dependent integration inhibitors; 2,000 tested, 36% active; shares compounds with LEDGF integ inh; inhibition, % at 3.7 µM; TR-FRET LEDGF/p75-dependent HIV-1 integration, biochemical; in the data active = inhibition above about 14%
Active calls of the source: *; x = not tested or not shown.

SMILES | UHRF1 binding | TDP2 inh | LEDGF integ inh | MBD2 DNA inh | IN multimer act | TR-FRET interf | LEDGF integ conf
COC(=O)Nc1ccc2c(c1)ncn2C1CCCCC1 | 1 | 3 | -2 | 1 | x | x | x
Brc1ccc(-c2nc3ncccn3c2NC2CCCCC2)o1 | 0 | -6 | -3 | 1 | x | x | x
O=C(O)c1ccc(N2C(=O)/C(=C\c3ccccc3)N=C2c2ccccc2)cc1 | 0 | 9 | 3 | -1 | x | x | x
COc1cc2[nH]c(=O)n(CCCCCC(=O)NCCCN3CCCC3=O)c(=O)c2cc1OC | 6 | -16 | 6 | 3 | x | x | x
Cc1ccc(CNCC(O)c2ccccc2)s1 (stereo not given) | -1 | -9 | -3 | 1 | x | x | x
Fc1ccc(/C=N/c2c(-c3ccc(F)cc3)nc3n2CCS3)cc1 | 0 | 1 | -2 | 1 | x | x | x
COc1ccc(NC(=O)CSc2nc3ccccc3c(=O)n2CCCC(=O)NCC2CCCO2)c(OC)c1 (stereo not given) | 1 | -10 | -4 | 2 | x | x | x
Cc1ccccc1NC(=S)NNC(=O)c1csc2c1CCC(C)C2 (stereo not given) | -2 | -1 | 51* | -2 | 0 | -2 | 0
CCCCNC(=O)C1c2ccccc2OCC(=O)N1Cc1ccccn1 (stereo not given) | 0 | 3 | 30* | 2 | -3 | 14 | 3
CCOC(=O)c1c(C)[nH]c(N=Nc2ccc(C)cc2C)c1C | 1 | -11 | 7 | 3 | x | x | x
CCN(C[C@H]1N[C@@](Cc2ccccc2)(C(=O)OC)[C@H]2C(=O)N(C)C(=O)[C@@H]12)S(=O)(=O)c1ccc(C(F)(F)F)cc1 | -1 | 2 | -3 | 3 | x | x | x
CC(CC(=O)O)Nc1ccccc1O (stereo not given) | 7 | 7 | 35* | 0 | 6 | -22 | 3
CCCCN1C(=O)C(=Nc2cccc3cnccc23)c2ccccc21 | -4 | 1 | 16* | -17 | 1 | -6 | 23*
COc1ccc(-c2cc(C(=O)Nc3cccc(O)c3)no2)cc1 | 1 | -1 | 38* | -4 | 1 | -4 | -7
COC1=CC(=O)C(C2CC(=O)c3c(O)cc(O)cc3O2)=CC1=O (stereo not given) | 9 | 6 | 46* | 5 | 46* | -233 | 24*
O=C(OCc1cccc([N+](=O)[O-])c1)c1ccc2ccccc2n1 | -2 | -1 | 5 | -2 | x | x | x
N#CC1=C(N)Oc2cc(N)ccc2C1c1ccc(F)cc1 (stereo not given) | -4 | -10 | 23* | -7 | 1 | -6 | 1
CCOc1cccc(C(=O)NCc2ccccc2)c1 | -1 | -11 | 1 | -1 | x | x | x
Cc1ccc(CNC(=O)Cn2ccc3cc(S(=O)(=O)N4CCCC4)ccc32)o1 | 1 | -25 | 1 | -5 | x | x | x
Cc1ccccc1N1CCN(C2CCCN(C(=O)CN3CCCC3=O)C2)CC1 (stereo not given) | 1 | -5 | 0 | 3 | x | x | x
COc1ccc(C(=O)OCC(=O)c2ccc(C3CCCCC3)cc2)cc1 | 1 | 9 | 1 | 4 | x | x | x
c1ccc(-c2cn3nc(-c4ccccc4)cnc3n2)cc1 | 0 | 12 | 90* | -2 | -1 | 2 | -3
COc1ccc(Cl)cc1NC(=O)NNC(=O)C(=O)Nc1ccc(F)cc1 | -2 | -3 | 65* | 0 | 0 | 2 | 4
CCc1noc(C)c1C(=O)NNC(=O)c1nn(CC)c(=O)c2ccccc12 | 0 | -6 | 1 | 3 | x | x | x
COc1ccc(S(=O)(=O)NCC2CCCN(Cc3ccc(C)o3)C2)cc1 (stereo not given) | 2 | -17 | 7 | 2 | x | x | x
SMILES | UHRF1 binding | TDP2 inh | LEDGF integ inh | MBD2 DNA inh | IN multimer act | TR-FRET interf | LEDGF integ conf
Cn1ccnc1SCC(=O)c1cc2ccccc2o1 | -4 | 10 | 25* | -4 | 7 | -25 | 7
Nc1ncnc2nc(SCc3ccccc3)[nH]c12 | 2 | -4 | 1 | 7 | x | x | x
CCCn1c2ccccc2c2nnc(SCCN3CCOCC3)nc21 | -7 | -12 | 20* | -9 | -2 | 8 | 5
O=c1cc(-c2ccc(O)c(O)c2)oc2c(C3O[C@H](CO)[C@@H](O)[C@H](O)[C@H]3O)c(O)cc(O)c12 (stereo not given in full) | -6 | -12 | 68* | 0 | 81* | -410 | 90*
Cc1cc(CC(=O)O)c2oc(-c3ccoc3)cc(=O)c2c1 | 25* | 10 | 15* | 4 | 5 | -25 | 29*
Clc1cccc(-c2ccc(C=Nc3ccc(N4CCOCC4)cc3)o2)c1Cl | -1 | 15 | 24* | -5 | 4 | -20 | 12
CC(C)(C)c1ccc(S(=O)(=O)N2CCCC(C(=O)N3CCN(Cc4ccccc4)CC3)C2)cc1 (stereo not given) | -2 | -1 | 4 | -2 | x | x | x
Cc1cc(=O)[nH]c2ccccc12 | 2 | -3 | -1 | -2 | x | x | x
Cc1nnc(C)n1N=Cc1ccc(Cl)c([N+](=O)[O-])c1 | 1 | 6 | -1 | -1 | x | x | x
COc1ccccc1/C=C\C(=O)NCC(=O)N/N=C/c1ccc(O)cc1O | -2 | -5 | 16* | -1 | 5 | -24 | -4
O=[N+]([O-])c1cc2oc3c(c2c(C=NCc2ccccc2)c1O)CCCC3 | -8 | 8 | 25* | -7 | 1 | -6 | 71*
CCCCNC(=O)C1c2ccccc2OCC(=O)N1Cc1ccco1 (stereo not given) | 0 | 4 | -5 | 1 | x | x | x
COc1ccccc1Nc1nnc(SCc2cc(=O)n3cc(C)ccc3n2)s1 | -1 | -12 | 36* | -3 | 2 | -8 | -3
Cc1ccc(C)n1-c1sc2c(c1C(=O)O)CCCC2 | 46* | 16 | 25* | 12 | 1 | -3 | 25*
O=C(Cc1n[nH]c(=O)[nH]c1=O)N/N=C/c1cccc(O)c1 | 3 | -11 | 2 | 0 | x | x | x
O=C1c2nc3cc(-c4ccco4)[nH]n3c(=O)c2CN1C1CCCCC1 | 13 | 4 | 18* | -5 | 1 | -6 | 5
O=C(C[C@H]1C/C=C/CC[C@@H](Cc2ccc(F)cc2)C(=O)OC[C@H](c2ccccc2)NC1=O)NCCO | -5 | -4 | 1 | -5 | x | x | x
CCC(C)Nc1nc2c(c(=O)[nH]c(=O)n2C)n1CCOc1ccccc1 (stereo not given) | 2 | -9 | 3 | 0 | x | x | x
CS(=O)(=O)Nc1ccccc1-c1cccc2nccn12 | -1 | 5 | -5 | -4 | x | x | x
Cc1cccc(NC(=O)CN2C(=O)N/C(=C\c3ccccc3OCc3ccc(C(=O)O)cc3)C2=O)c1 | 1 | -17 | 17* | 3 | -3 | 14 | 8
O=C(/C=C/c1ccccc1)Nc1scc(-c2ccccc2)c1C(=O)O | -4 | 6 | 16* | 3 | 1 | -6 | 12
CC(=O)N1CCC[C@H]1C(=O)O | -1 | 15 | 2 | -2 | x | x | x
C=CCN1CC(=O)N2Cc3[nH]c4ccccc4c3C[C@H]2C1=O | -3 | -11 | 8 | -2 | x | x | x
